Only a selection was taken, and hits are over-represented in it overall.
GSH bead fluor: GSH bead compound fluorescence profile; GSH beads flow cytometry, compound fluorescence 488/530 nm; stronger effect = higher value; fluorescence (KMESF) at 10 µM; 190,000 compounds, 0.25% hits; AID 1776; in the data active = fluorescence above about 89;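 also: glutathione beads carrying GST-tagged Bcl family fusion proteins plus one bare bead set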
L major viab: inhibitors of Leishmania major promastigote growth. 200,000 compounds, 9% hits. Leishmania major promastigotes, resazurin fluorescence viability. inhibition, % at 10 µM. AID 1063;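 also: promastigotes grown with compound for 44 hours at 28 °C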
ABCB1 block: human ABCB1 inhibition, ABCG2 as counter-screen; P08183; CCRF-Adr cells, JC-1 efflux, flow cytometry; inhibition, % at 6.6 µM; 190,000 compounds, 0.067% hits; AID 1326; in the data active = inhibition above about 40%;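 also: higher value means more JC-1 retained so stronger ABCB1 efflux block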
PKD1 inh: PKD1 (human) kinase inhibition; 200,000 compounds, 0.056% hits; AID 797; Q15139; inhibition, % (concentration not given with the values); PKD1 kinase fluorescence polarization assay
Avidin bead fluor: avidin bead compound fluorescence profile. Avidin beads, compound fluorescence 488/530 nm, flow cytometry; stronger effect = higher value. fluorescence (KMESF) at 10 µM. 220,000 compounds, 0.38% hits. AID 1775; in the data active = fluorescence above about 47
ABCG2 inh: inhibitors of human ABCG2 transporter, ABCB1 counter-screen; Q9UNQ0; IgMXP3 cells, JC-1 efflux, flow cytometry; inhibition, % at 6.6 µM; 190,000 compounds, 0.1% hits; AID 1325;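 active = inhibition above 80%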
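Assay system – ABCG2 IgMXP3 and barcoded ABCB1 CCRF-Adr cell mix · Input – 3 million cells/mL in well · Reagent – JC-1 fluorescent substrate · Compound – single test compound dose, 6.6 µM final · Timing – 10 min exposure at 25 °C with rotation, no wash · Detection – flow cytometry of retained JC-1 fluorescence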
Numbers stand for hits; i = inactive; nt = no result given. Rule as the data show it, unless noted: active = inhibition above about 50%; inactive = the rest.

SMILES | GSH bead fluor | L major viab | ABCB1 block | PKD1 inh | Avidin bead fluor | ABCG2 inh
Cc1ccc(C2C(C#N)=C(N)N(c3ncn[nH]3)C3=C2C(=O)CC(C)(C)C3)cc1 (centres undefined) | i | i | i | i | i | i
Cc1cccc(/N=C/c2c(O)cc(C)oc2=O)n1 | i | i | i | i | i | i
Cc1cc(-n2c(C)cc(C(=O)CCl)c2C)no1 | i | 100.6 | i | i | i | i
O=C(c1cc(N2C(=O)C3C4CCC(C4)C3C2=O)ccc1Cl)N1CCN(c2ccc(F)cc2)CC1 (centres undefined) | i | 75.4 | nt | i | i | i
O=C(/C=C/c1ccc(Cl)cc1Cl)Nc1ccc(CN2CCOCC2)cc1 | i | 70.0 | i | i | i | i
CCc1nc(C)cn1S(=O)(=O)c1cc(Br)ccc1OC | i | 67 | i | i | i | i
COc1cccc(C(C(=O)NC2CCCCC2)N(CC2CCCO2)C(=O)CNC(=O)c2ccco2)c1 (centres undefined) | i | i | i | i | i | i
CC(C)(C)NC(=O)CON=C1c2ccccc2-c2ccccc21 | i | i | i | i | i | i
COc1cc(CN2CC(=O)N(c3ccc(C)c(C)c3)C2=S)cc(OC)c1OC | i | 94 | nt | i | i | i
CC(C)(C)c1ccc(-n2nc(C(N)=O)c(O)cc2=O)cc1 | i | i | i | i | i | i
c1cncc(CNc2ccc3c(c2)OCO3)c1 | i | 52 | i | i | i | i
Cc1ccc(C2c3c(oc4cc(C)c(C)cc4c3=O)C(=O)N2CCCN2CCOCC2)cc1 (centres undefined) | nt | i | nt | i | nt | nt
CC(OC(=O)CNC(=O)c1ccccc1F)C(=O)Nc1nc(-c2ccccc2)cs1 (centres undefined) | i | i | i | i | i | i
CC1=CC(=C(C#N)C#N)c2ccccc2N1C | i | 98.9 | i | i | i | i
COc1cc(C(=O)Nc2ccc3c(c2)Cc2cc(NC(=O)c4cc(OC)c(OC)c(OC)c4)ccc2-3)cc(OC)c1OC | i | i | i | i | i | i
C/C(=N\Nc1nc(Cl)c(Cl)cc1Cl)c1ccc(S(=O)(=O)NCc2ccco2)cc1 | i | 99.5 | i | i | i | i
CS(=O)(=O)N1CCN(CC2CC3C=CC2C3)CC1 (centres undefined) | i | 93 | i | i | i | i
O=C(COC(=O)Cn1cnc2ccccc21)NCc1ccc(F)cc1 | i | i | i | i | i | i
O=C(Oc1ccc(NC(=O)c2cc3c(cc2Br)OCO3)cc1)c1ccccc1 | nt | nt | nt | nt | i | nt
CCC(=Nc1ccc(N)cc1)C1=C(O)C(C(=O)OC)C(C)(C)CC1=O (centres undefined) | i | i | i | i | i | i
CC(C(=O)N1c2ccc(F)cc2CCC1C)N1C(=O)c2ccccc2C1=O (centres undefined) | i | i | i | i | 48 | i
Cc1nc([N+](=O)[O-])c(Br)n1Cc1ccc(Cl)c(Cl)c1 | i | 100 | i | i | i | i
Cc1cc(C)cc(NC(=S)NC2CC3CCC(C2)N3Cc2ccco2)c1 (centres undefined) | i | 90.1 | i | i | i | i
Cc1ccc(N=C2SC(C(=O)NCCc3ccccc3)CC(=O)N2C)cc1C (centres undefined) | i | i | i | i | i | i
O=C(CSc1cccc2cccc(Cl)c12)OCC(=O)N1CCN(C(=O)c2ccco2)CC1 | i | 53 | i | i | i | i
SMILES | GSH bead fluor | L major viab | ABCB1 block | PKD1 inh | Avidin bead fluor | ABCG2 inh
CCOc1ccc(-c2n[nH]c(C)c2Oc2ccccc2OC)c(O)c1 | i | i | i | i | i | i
CCSc1nnc2n(N)c(=O)c3ccccc3n12 | i | i | i | i | i | i
COC(=O)c1ccccc1NC(=O)CN1CCC(n2nnc3cc(C(F)(F)F)ccc32)CC1 | i | i | i | i | i | i
Cc1ccc2c(Cn3cc(C(F)(F)F)cc(Cl)c3=O)cc(=O)oc2c1 | i | 52 | i | i | i | i
O=C(NCc1nc2ccccc2[nH]1)C1=C[C@@H](C2CCCCC2)C[C@@H](OCc2ccc(CO)cc2)O1 | i | 73.7 | i | i | i | i
COc1cccc(NC(=S)N2CCN(Cc3ccccc3)CC2)c1 | i | i | i | i | i | i
O=C(NC1CCCCC1)C(c1ccc(F)cc1)N(CCc1ccccc1)C(=O)CN1C(=O)c2ccccc2S1(=O)=O (centres undefined) | i | 50 | i | i | i | i
O=C(c1cccc(F)c1F)N1CCCC1 | i | i | i | i | i | i
CC(=O)c1ccc2c(c1)CC(C)C(=O)N2C (centres undefined) | i | i | i | i | i | i
Cc1cc2c(N=O)c(NO)ccc2[nH]1 | i | 83 | i | i | i | i
O=C(CCc1ccccc1)N/N=C/c1cc(Br)ccc1O | i | 98 | i | i | i | i
COc1ccccc1NS(=O)(=O)c1ccc(OC)c(OC)c1 | i | i | i | i | 113 | i
Cc1nnc(N2CCN(c3ccccc3)CC2)c2nn(-c3ccccc3F)c(C)c12 | nt | i | nt | i | nt | nt
CN1/C(=C\C(=O)c2cccc(S(=O)(=O)N3CCCCC3)c2)C(C)(C)c2ccccc21 | i | 99 | i | i | i | i

Screening data from PubChem.
